Assay results as given in ChEMBL document CHEMBL1152572, “Synthesis and antimalarial activity of new chloroquine analogues carrying a multifunctional linear side chain” (Bioorg Med Chem, 2009).

Experiments:
Plasmodium falciparum [1] = experiment: Antiplasmodial activity against chloroquine-resistant Plasmodium falciparum Dd2 assessed as SYBR Green 1 fluorescence emission after 72 hrs; type: functional, organism-based; conditions: Dd2, 72 h
Outline: (§1)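 Sorbitol-synchronized P. falciparum cultures (>95% ring stage) exposed to serial drug dilutions in complete medium at 0.5% parasitemia, 1% hematocrit final. Incubated 72 h, 37 °C. SYBR Green I then added, 1 h at 37 °C. Fluorescence read at 530 nm emission, 490 nm excitation. Each dilution run in triplicate; IC50 averaged from at least two separate assays.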

Plasmodium falciparum [2] = experiment: Antiplasmodial activity against chloroquine-sensitive Plasmodium falciparum HB3 assessed as SYBR Green 1 fluorescence emission after 72 hrs; type: functional, organism-based; conditions: HB3, 72 h; outline: as §1
[3] = Resistance index, ratio IC50 for chloroquine-resistant Plasmodium falciparum Dd2 to IC50 for chloroquine-sensitive Plasmodium falciparum HB3; type: functional

SMILES	IC50 (Plasmodium falciparum [1]) [µM]	IC50 (Plasmodium falciparum [2]) [µM]	Ratio IC50 [3]
CCN(CC)CCCCC(=O)NCCNc1ccnc2cc(Cl)ccc12	1.19	0.228	5.2
CCN(CC)CC(=O)NCCNc1ccnc2cc(Cl)ccc12	3.36	0.715	4.7
CCN(CC)CCCCCC(=O)NCCNc1ccnc2cc(Cl)ccc12	2.7	0.287	9.4
CCN(CC)CCCCCCNCCNc1ccnc2cc(Cl)ccc12	0.231	0.0689	3.4
CCN(CC)CCCCCN(CC)CCNc1ccnc2cc(Cl)ccc12	0.0387	0.0089	4.3
CCN(CC)CCCC(=O)NCCNc1ccnc2cc(Cl)ccc12	1.19	0.225	5.3
CCN(CC)CCCN(CC)CCOc1ccnc2cc(Cl)ccc12	0.409	0.321	1.3
CCN(CC)CCC(=O)NCCOc1ccnc2cc(Cl)ccc12	1.46	1.71	0.9
CCN(CC)CCCNCCOc1ccnc2cc(Cl)ccc12	0.214	0.0946	2.3
CCN(CC)CCC(=O)NCCNc1ccnc2cc(Cl)ccc12	–	–	24.1
CCN(CC)CCCCN(CC)CCNc1ccnc2cc(Cl)ccc12	0.0362	0.0051	7.1
CCN(CC)CCCN(CC)CCCOc1ccnc2cc(Cl)ccc12	0.108	0.0775	1.4
CCN(CC)CCNCCNc1ccnc2cc(Cl)ccc12	1.57	0.0108	145
CCN(CC)CCCCNCCNc1ccnc2cc(Cl)ccc12	1.27	0.0307	41.5
CCN(CC)CCCCCNCCNc1ccnc2cc(Cl)ccc12	0.459	0.0289	15.9
CCN(CC)CCC(=O)NCCCOc1ccnc2cc(Cl)ccc12	0.752	2.31	0.3
CCN(CC)CCN(CCNc1ccnc2cc(Cl)ccc12)CCN(CC)CC	0.151	0.007	21.5
CCN(CC)CCN(CC)CCNc1ccnc2cc(Cl)ccc12	0.053	0.005	10.5
CCN(CC)CCCNCCCOc1ccnc2cc(Cl)ccc12	0.24	0.0197	12.2
CCN(CC)CCCCCCN(CC)CCNc1ccnc2cc(Cl)ccc12	0.0199	0.005	4
